Measurements as given in the EternaBench riboswitch data.

Tested on: MS2 coat protein
Test: apparent Kd, MS2 coat protein; higher = weaker binding; RNA-MaP array; FMN 200 µM where present
How it was run: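 The apparent Kd is the median of filtered binding-curve fits, one per cluster, to green signal normalised to red-channel RNA signal and control-cluster median Fmax. The clusters were on Illumina sequencing chips, and stalled E. coli RNA polymerase had transcribed the designs on them. Titration used SNAP-549-labelled MS2 coat protein from 0.7 or 1.5 nM, doubling to 3 µM, without and then with constant ligand, in 100 mM Tris-HCl pH 7.5, 80 mM KCl, 4 mM MgCl2, BSA, DTT, yeast tRNA and Tween-20.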

[1] = designed as: OFF switch for flavin mononucleotide, no ligand
[2] = ligand present: flavin mononucleotide, designed as: OFF switch for flavin mononucleotide
[3] = designed as: ON switch for flavin mononucleotide, no ligand
[4] = ligand present: flavin mononucleotide, designed as: ON switch for flavin mononucleotide

AUAGUUUUCAUAGGAUAUUGAAUUAUAUUUAAUCAAGAAGGAUGAAUACAUGAGGAUCACCCAUGUUAACAUGGAUUAAGUAGU
apparent Kd [1]: 20.9 nM | apparent Kd [2]: 44.3 nM

AGAAACUACGAGAAGGACAUAUGAUUAAGACGAAACAUGAGGAUCACCCAUGUAGGAUAUCGUAGUUUCAGGAUCGUGAGAUCA
apparent Kd [1]: 7.21 nM | apparent Kd [2]: 17.8 nM

GAUAUGAUGUGAGGAUAUGCUGAGGAUACUUCAGCAGAAGGCACAUGAGGAUCACCCAUGUACACUUAUCAUAAAUACCAUAUC
apparent Kd [1]: 12.7 nM | apparent Kd [2]: 19 nM

CUGGUUGUCGAGGAUAUGUCCCGGCUCGCAGUCGCAGAAGGCGACACAUGAGGAUCACCCAUGUCGGUUCGCGU
apparent Kd [1]: 13.8 nM | apparent Kd [2]: 13.3 nM

CACUGCAAUGUAGGAUAUCGACUGGAUAACAGUCGAGAAGGACAUGAGGAUCACCCAUGUACUAAUAGUGAUAAUAAAGCAGUG
apparent Kd [1]: 13.5 nM | apparent Kd [2]: 55 nM

GCGACGAAAGUCGAACGAUGUAGCAGAAGGACAUGAGGAUCACCCAUGUCAGCUGUAACAGCCAUGUAGGAUAUGCUACAUCGG
apparent Kd [1]: 4.09 nM | apparent Kd [2]: 5.27 nM

AGCAUGUGAGGAUAUGUGAGCCUCAUCCGAAGGACGAGGGAAUAGAAGGCACAUGAGGAUCACCCAUGUGAUGA
apparent Kd [1]: 27.3 nM | apparent Kd [2]: 74.3 nM

GCCUUAUCGGUCAGGAUAUACACCCGUCAGUUGUUGUAGAAGGGACAUGAGGAUCACCCAUGUACAUUACAUUG
apparent Kd [1]: 21.8 nM | apparent Kd [2]: 45.5 nM

AAUGAGACCGCAGGAUAUCCACAUGAGGAUCACCCAUGUUCUCAGACCGGAAGCACGAUCUGCGAGGAGAAGGGCGACCUCAUA
apparent Kd [3]: 716 nM | apparent Kd [4]: 53.1 nM

GUUUCACAUGAGGAUCACCCAUGUGAGGAUAUAGAUUUUUUAGUAAUAAUUGUUGGAUUUAGAAGGCGCGUGAU
apparent Kd [1]: 22 nM | apparent Kd [2]: 21.5 nM

GGAGCAACAUGAGGAUCACCCAUGUAGGAUAUCGCUAUUGUAAUCAUGAAACAUGAUUACAAUAGCGAGAAGGACAUAUGCUUU
apparent Kd [1]: 9.32 nM | apparent Kd [2]: 11.9 nM

CUUAUGUGAGGAUAUCAGUAGUAAAAAAAUAAAAUUACUACUGAGAAGGCACAUGAGGAUCACCCAUGUGUCUC
apparent Kd [1]: 20.4 nM | apparent Kd [2]: 22.2 nM

AUGCCUAAUGAGAAGGUGUAUAUAAAUUAUAUACAAGGAUAUCGGUCAAGCAUGAAAACAUGAGGAUCACCCAUGUUAAGGCAU
apparent Kd [3]: 7.57 nM | apparent Kd [4]: 6.36 nM

AGGUACGGUCGAUCAUAUCAAGGUAGAAGGCGACUGGGAAUGUGAGACAUGAGGAUCACCCAUGUCGAGGAUAUACCUGAAAGU
apparent Kd [1]: 88.9 nM | apparent Kd [2]: 50.1 nM

AUAAAACAUGAGGAUCACCCAUGUCAACAAAGUCGAGGAUAUGGGCAAAUAAAAUAAGAACCAGAAGGCGAAUAAC
apparent Kd [3]: 371 nM | apparent Kd [4]: 34.7 nM

CUCAUGUUAGGAUAUGCGCCCAGCCUAGUGGCCGGGCUCUAGCAGAAGGAACAUGAGGAUCACCCAUGUUUGCA
apparent Kd [1]: 62.5 nM | apparent Kd [2]: 18.6 nM

UUCUUGCAAGGAUAUGAUUUAAGUAACAUGAGGAUCACCCAUGUUUUUCCGUUGUUAUGUUCAGAAGGUGCGUGAU
apparent Kd [1]: 55.8 nM | apparent Kd [2]: 63.3 nM

AAAAAACAUGAGGAUCACCCAUGUGAGGAUAUGAUGCGAAUAAAGAAAGAAGAAAGCAUCAGAAGGCACACCUA
apparent Kd [1]: 50.1 nM | apparent Kd [2]: 83.9 nM

GGCUCAUUUACAUUAAUGUGCAGACAGGAUAUCCACGGCGGUUCCUACAUGAGGAUCACCCAUGUGGAGAAGGGUCGCUAAUGG
apparent Kd [1]: 19.6 nM | apparent Kd [2]: 28 nM

GAGCCUCCGUAGAAGGCCGCGGAAUUCGAACGCGGAGGAUAUACAUGAGGAUCACCCAUGUGAAAGUGGAAAGAUAAAACGCUU
apparent Kd [1]: 12.4 nM | apparent Kd [2]: 30.4 nM

UGACGGAGCUGAGGAUAUACAUGAGGAUCACCCAUGUAAGAUCUCCAGGAAACUGGAGAUCAAAAGUAGAAGGCAGCUCCGUCA
apparent Kd [1]: 15.4 nM | apparent Kd [2]: 23.4 nM

GUCAAAACCAUACUGGUCGACGGUCAGGAUAUACAUGAGGAUCACCCAUGUGCUAUUGAUACUAUGUAGAAGGGACCCACCGCA
apparent Kd [1]: 16.2 nM | apparent Kd [2]: 30 nM

GUGUAGUCAGGAUAUACAGAGGAAGAUAAUACAAUAUAAGUACAUGAGGAUCACCCAUGUAGAAGGGACAGUGU
apparent Kd [1]: 30.8 nM | apparent Kd [2]: 32.4 nM

AGACGGAUCCGCGGUCGAUGCUAACUAGAAGGGCAGGUCACAUGAGGAUCACCCAUGUAGUAUAUGUAGGAUAUAGGAAGCGUU
apparent Kd [3]: 75 nM | apparent Kd [4]: 15.8 nM

CCAUUCAGAGGAUAUGCGCAUAGAUAAGACUUUUUUUUUUAACAUGAGGAUCACCCAUGUAGAAGGCUGUAACC
apparent Kd [1]: 23.2 nM | apparent Kd [2]: 23.1 nM

AGCUGGUGACAGCAAGAAACUUCACAUGAGGAUCACCCAUGUAGAAGGCUGUACGGUUACCGUACAGAGGAUAUACAUUGAAGA
apparent Kd [1]: 5.59 nM | apparent Kd [2]: 8.63 nM

UCUCUUCUGUAGAAGGCCCAACUUGUGAAGAUAACGAUACUAUAGAAGUAGGGAGGAUAUACAUGAGGAUCACCCAUGUAGGAA
apparent Kd [1]: 8.09 nM | apparent Kd [2]: 15.8 nM

CUCGGACAUGAGGAUCACCCAUGUGAGGAUAUGAUGCGAUCGUCGAAAGACGAUAGCAUCAGAAGGCACAAAUG
apparent Kd [1]: 75.6 nM | apparent Kd [2]: 301 nM

GGUGCGUUUGUGAGGAUAUGCUGGUCCUUGGAUCAGCAGAAGGCACAUGAGGAUCACCCAUGUGGUGUCGUACC
apparent Kd [1]: 447 nM | apparent Kd [2]: 47.3 nM

GUUGCAAAUGAGAAGGCGAUCAUGAAACAUGAUCGAGGAUAUCAUGUUUACAUGAGGAUCACCCAUGUAUGGGUAUAUUGCAGC
apparent Kd [3]: 402 nM | apparent Kd [4]: 22.2 nM

GAUCCUUCUGUUAGGAUAUGCUUUGGGCUUCCGCAGCAGAAGGAACAUGAGGAUCACCCAUGUCAAAUAACAUC
apparent Kd [1]: 21.4 nM | apparent Kd [2]: 22.8 nM

AUGAGUAAAGCAGGAUAUCUAUUGUCUCUGUAACAUGAGGAUCACCCAUGUAGAGAAGGGCUUAGUCAUACACUUCGAAGUUGA
apparent Kd [1]: 9.13 nM | apparent Kd [2]: 10.1 nM

UAUGUAUUCGUAGGAUAUCCGUUGAGACCGUGUGGAGAAGGACGAACAUGAGGAUCACCCAUGUAUCAUGGUGUAGACAAUUUU
apparent Kd [1]: 115 nM | apparent Kd [2]: 353 nM

UGCUGGGAGUCAGGAUAUACGUGGUAUGCUGAGCACAUGAGGAUCACCCAUGUAGAAGGGAUUCCGCGGUGAGAUUCCGAAACA
apparent Kd [1]: 6.03 nM | apparent Kd [2]: 6.62 nM

GUCUCAGCUGAGGAUAUAUUCUCCCUUGAGGGAAUAGAAGGCAGUACAUGAGGAUCACCCAUGUGGUUCGUUUG
apparent Kd [1]: 122 nM | apparent Kd [2]: 327 nM

AAGUCGCUAGGAGGAUAUACAUGAUCUCACACAUGUACCGCUCACGCCACAUGAGGAUCACCCAUGUAGAAGGCCUAGAGAGGU
apparent Kd [1]: 23.4 nM | apparent Kd [2]: 62.4 nM

UUGUUGUAUGUAGGAUAUGCGUAUUGUUAUUAUGCAGAAGGACAUGAGGAUCACCCAUGUAUAUUAUUAUUAUAUAUUAUAUAU
apparent Kd [1]: 26.3 nM | apparent Kd [2]: 43.5 nM

CUAUUCCGAGGAUAUACAUGAGGAUCACCCAUGUCGGGCCUCCGCGUUUAGCGCCUCAGUAGAAGGCGGGUUUC
apparent Kd [1]: 19.1 nM | apparent Kd [2]: 25.4 nM

CUGGUUGUCGUAGGAUAUGUAGGAUAUUCCUACAUGAGGAUCACCCAUGUUCGCAUGGAAGAAGGACAGAAGGACGAUGACCAU
apparent Kd [3]: 1020 nM | apparent Kd [4]: 9.16 nM

UGCCUGAGGCAAAGCUUUAGGUAUACAUGAGGAUCACCCAUGUAGGAUAUGGUAGGCUUUGCUUACCAGAAGGACAUGUUAAUU
apparent Kd [1]: 19.8 nM | apparent Kd [2]: 54.6 nM

AUUACAUGAGGAUCACCCAUGUACAGCACGUUUCAAAACAGUGAGGAUAUACGAAAUGUAGGAACGUAGAAGGCACUGGGUGCA
apparent Kd [3]: 98.3 nM | apparent Kd [4]: 34.2 nM

UAUAUAUAGUAAGGAUAUGUAAUUAUUUUAUUAACAGAAGGUACUGACAUGAGGAUCACCCAUGUUUUAGUGUGGGCAUGUAGA
apparent Kd [1]: 83.5 nM | apparent Kd [2]: 184 nM

AAACAUGUCCGAGGAUAUCUGAGAUCACUUUCAAGAGAAGGCGGACAUGAGGAUCACCCAUGUCUCUCCUCAUCAACUCCAAAU
apparent Kd [1]: 8.01 nM | apparent Kd [2]: 41.9 nM

GGAUAGGACAGAGGAUAUACGUGCUAGAGAUACUAGCAUAAUUUCCUCACAUGAGGAUCACCCAUGUAGAAGGCUGUCCUAUCG
apparent Kd [1]: 6.78 nM | apparent Kd [2]: 46.7 nM

GCCAUCGCAUGAGGAUAUGGUCAGCUUUGCUGACCAGAAGGCAUGUCAUAAGACAUGAGGAUCACCCAUGUAGUUAAGAUGGCA
apparent Kd [3]: 778 nM | apparent Kd [4]: 47.9 nM

CCACCCUGAGGAUAUCCACCCUCAUACAUGAGGAUCACCCAUGUUCAUGCCUGAGUUCCCGGAGAAGGCAGAUUCC
apparent Kd [1]: 109 nM | apparent Kd [2]: 87.2 nM

AUGCUUUGUGUAGGAUAUGCAUACGGUACGUAUGCAGAAGGACAUGAGGAUCACCCAUGUAUAUUAUUAUUACAUAUCAUACAU
apparent Kd [1]: 35.3 nM | apparent Kd [2]: 229 nM

ACAAAUGGAGGAUAUACAUGAGGAUCACCCAUGUAUAUCCUACAUAUGUGAUAAUCAUGUAGAAGGCCAUUUGA
apparent Kd [1]: 12.3 nM | apparent Kd [2]: 11 nM

GUAAAGUGAGGAUAUGGUAAAGUAAGUAUUUAGUAAGUAAUCCAGAAGGCACAUGAGGAUCACCCAUGUAAAUG
apparent Kd [1]: 29.3 nM | apparent Kd [2]: 35.8 nM

GGGCUGUCAGGAUAUGCUUCGGCUUCGGAAAUGAAGUUGAAGUAGAAGGGACAUGAGGAUCACCCAUGUGGCCC
apparent Kd [1]: 28.9 nM | apparent Kd [2]: 35 nM

GGUGGACAUGAGGAUCACCCAUGUGAGGAUAUCGGCCGGUUCGCGGUGGCUGGCGUCUCGAGAAGGCGCAUAGU
apparent Kd [1]: 36.9 nM | apparent Kd [2]: 40.2 nM

AGGAAGCAAGGAUAUACGAGGAGAAGGUGGAGAGUUAAAGGACAUGAGGAUCACCCAUGUAGAAGGUGCGAGAA
apparent Kd [1]: 59.7 nM | apparent Kd [2]: 76.8 nM

GCAUGGAAAGUGAGGAUAUACCACUGGAUACAGUGGUAGAAGGCACAUGAGGAUCACCCAUGUUCCUACCAUGC
apparent Kd [1]: 16.9 nM | apparent Kd [2]: 71.3 nM

AUCGGUCCGUAGAAGGGUGACAUGAGGAUCACCCAUGUGCCGUGUGCAUUUAUGCCUCCACGGCCACAGGAUAUACGGAGUUGA
apparent Kd [3]: 80.1 nM | apparent Kd [4]: 39.1 nM

UCGUGUCAUGUAGGAUAUGACACAGGAAACUGGUCAGAAGGACAUGAGGAUCACCCAUGUAAAAUGUUCAAGAAUAACGCAUGC
apparent Kd [1]: 78.8 nM | apparent Kd [2]: 161 nM
